Results as given in ChEMBL document CHEMBL3632558, “Synthesis, antimycobacterial and antibacterial activity of l-[(1R,2S)-2-fluorocyclopropyl]naphthyridone derivatives containing an oxime-functionalized pyrrolidine moiety” (2015).
In brackets after ≈: the same amount, converted by molar mass.

Legend:
Format in all cases: functional
Enterococcus faecalis [1] = experiment: Antibacterial activity against Enterococcus faecalis 14-2 after 18 to 24 hrs
Procedure, shortened: (§1)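 MIC by standard NCCLS reference procedure (M100-S11); lowest concentration of compound inhibiting visible bacterial growth after incubation at 35 °C for 18–24 h, read as complete inhibition of growth. Ciprofloxacin, levofloxacin and moxifloxacin run alongside as reference agents.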

Enterococcus faecium [2] = experiment: Antibacterial activity against Enterococcus faecium 14-1 after 18 to 24 hrs; procedure, shortened: as §1
Enterococcus faecium [3] = experiment: Antibacterial activity against Enterococcus faecium 14-2 after 18 to 24 hrs; procedure, shortened: as §1
Enterococcus faecium [4] = experiment: Antibacterial activity against Enterococcus faecium 14-5 after 18 to 24 hrs; procedure, shortened: as §1
Enterococcus faecium [5] = experiment: Antibacterial activity against Enterococcus faecium 14-6 after 18 to 24 hrs; procedure, shortened: as §1
[6] = system: Mycobacterium tuberculosis; experiment: Antimycobacterial activity against Mycobacterium tuberculosis H37Rv ATCC 27294 by alamar blue assay
Procedure, shortened: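 Microplate Alamar Blue Assay; MIC is the lowest concentration giving ≥90% reduction in fluorescence relative to the mean of replicate bacterium-only controls. MDR strain 6133 is resistant to isoniazid and rifampicin.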

Escherichia coli [7] = experiment: Antibacterial activity against Escherichia coli ATCC 25922 after 18 to 24 hrs; procedure, shortened: as §1
Escherichia coli [8] = experiment: Antibacterial activity against ESBL-positive Escherichia coli 14-1 after 18 to 24 hrs; procedure, shortened: as §1
Escherichia coli [9] = experiment: Antibacterial activity against ESBL-positive Escherichia coli 14-2 after 18 to 24 hrs; procedure, shortened: as §1
Escherichia coli [10] = experiment: Antibacterial activity against Escherichia coli 14-1 after 18 to 24 hrs; procedure, shortened: as §1
Escherichia coli [11] = experiment: Antibacterial activity against Escherichia coli 14-2 after 18 to 24 hrs; procedure, shortened: as §1
Klebsiella pneumoniae [12] = experiment: Antibacterial activity against ESBL-positive Klebsiella pneumoniae 14-17 after 18 to 24 hrs; procedure, shortened: as §1
Klebsiella pneumoniae [13] = experiment: Antibacterial activity against ESBL-positive Klebsiella pneumoniae 14-18 after 18 to 24 hrs; procedure, shortened: as §1
Klebsiella pneumoniae [14] = experiment: Antibacterial activity against ESBL-positive Klebsiella pneumoniae 14-19 after 18 to 24 hrs; procedure, shortened: as §1
Klebsiella pneumoniae [15] = experiment: Antibacterial activity against Klebsiella pneumoniae 14-1 after 18 to 24 hrs; procedure, shortened: as §1
Klebsiella pneumoniae [16] = experiment: Antibacterial activity against Klebsiella pneumoniae 14-2 after 18 to 24 hrs; procedure, shortened: as §1
Klebsiella pneumoniae [17] = experiment: Antibacterial activity against Klebsiella pneumoniae 14-3 after 18 to 24 hrs; procedure, shortened: as §1
Klebsiella pneumoniae [18] = experiment: Antibacterial activity against Klebsiella pneumoniae 14-4 after 18 to 24 hrs; procedure, shortened: as §1
Pseudomonas aeruginosa [19] = experiment: Antibacterial activity against Pseudomonas aeruginosa ATCC 27853 after 18 to 24 hrs; procedure, shortened: as §1
Pseudomonas aeruginosa [20] = experiment: Antibacterial activity against Pseudomonas aeruginosa 14-9 after 18 to 24 hrs; procedure, shortened: as §1
Pseudomonas aeruginosa [21] = experiment: Antibacterial activity against Pseudomonas aeruginosa 14-14 after 18 to 24 hrs; procedure, shortened: as §1
Pseudomonas aeruginosa [22] = experiment: Antibacterial activity against Pseudomonas aeruginosa 14-15 after 18 to 24 hrs; procedure, shortened: as §1
Pseudomonas aeruginosa [23] = experiment: Antibacterial activity against Pseudomonas aeruginosa 14-16 after 18 to 24 hrs; procedure, shortened: as §1
Pseudomonas aeruginosa [24] = experiment: Antibacterial activity against Pseudomonas aeruginosa 14-19 after 18 to 24 hrs; procedure, shortened: as §1
Staphylococcus aureus [25] = experiment: Antibacterial activity against Staphylococcus aureus CMCC 26003 after 18 to 24 hrs; procedure, shortened: as §1
Staphylococcus aureus [26] = experiment: Antibacterial activity against methicillin-sensitive Staphylococcus aureus 14-1 after 18 to 24 hrs; procedure, shortened: as §1
Staphylococcus aureus [27] = experiment: Antibacterial activity against methicillin-sensitive Staphylococcus aureus 14-2 after 18 to 24 hrs; procedure, shortened: as §1
Staphylococcus aureus [28] = experiment: Antibacterial activity against methicillin-sensitive Staphylococcus aureus 14-3 after 18 to 24 hrs; procedure, shortened: as §1
Staphylococcus aureus [29] = experiment: Antibacterial activity against methicillin-sensitive Staphylococcus aureus 14-4 after 18 to 24 hrs; procedure, shortened: as §1
Staphylococcus aureus [30] = experiment: Antibacterial activity against methicillin-resistant Staphylococcus aureus 14-4 after 18 to 24 hrs
Staphylococcus aureus [31] = experiment: Antibacterial activity against methicillin-resistant Staphylococcus aureus 14-5 after 18 to 24 hrs
[32] = system: Staphylococcus epidermidis; experiment: Antibacterial activity against methicillin-sensitive Staphylococcus epidermidis 14-2 after 18 to 24 hrs; procedure, shortened: as §1
[33] = system: Staphylococcus epidermidis; experiment: Antibacterial activity against methicillin-resistant Staphylococcus epidermidis 14-21 after 18 to 24 hrs
[34] = system: Staphylococcus epidermidis; experiment: Antibacterial activity against methicillin-resistant Staphylococcus epidermidis 14-22 after 18 to 24 hrs
[35] = system: Staphylococcus epidermidis; experiment: Antibacterial activity against methicillin-resistant Staphylococcus epidermidis 14-37 after 18 to 24 hrs
[36] = system: Staphylococcus epidermidis; experiment: Antibacterial activity against methicillin-resistant Staphylococcus epidermidis 14-39 after 18 to 24 hrs
Streptococcus pneumoniae = experiment: Antibacterial activity against Streptococcus pneumoniae ATCC 19615 after 18 to 24 hrs; procedure, shortened: as §1
Enterococcus faecalis [37] = experiment: Antibacterial activity against Enterococcus faecalis 14-1 after 18 to 24 hrs; procedure, shortened: as §1

Compound | MIC (Enterococcus faecalis [1]) | MIC (Enterococcus faecium [2]) | MIC (Enterococcus faecium [3]) | MIC (Enterococcus faecium [4]) | MIC (Enterococcus faecium [5]) | MIC90 [6] | MIC (Escherichia coli [7]) | MIC (Escherichia coli [8]) | MIC (Escherichia coli [9]) | MIC (Escherichia coli [10]) | MIC (Escherichia coli [11]) | MIC (Klebsiella pneumoniae [12]) | MIC (Klebsiella pneumoniae [13]) | MIC (Klebsiella pneumoniae [14]) | MIC (Klebsiella pneumoniae [15]) | MIC (Klebsiella pneumoniae [16]) | MIC (Klebsiella pneumoniae [17]) | MIC (Klebsiella pneumoniae [18]) | MIC (Pseudomonas aeruginosa [19]) | MIC (Pseudomonas aeruginosa [20]) | other results
NCC1CN(c2nc3c(cc2F)c(=O)c(C(=O)O)cn3[C@@H]2C[C@@H]2F)C/C1=N\OCc1ccc(OC(F)(F)F)cc1 (some centres undefined) | 0.5 µg/mL (≈ 0.881 µM) | 4 µg/mL (≈ 7.05 µM) | 4 µg/mL (≈ 7.05 µM) | 8 µg/mL (≈ 14.1 µM) | 4 µg/mL (≈ 7.05 µM) | 0.987 µg/mL (≈ 1.74 µM) | 2 µg/mL (≈ 3.52 µM) | 8 µg/mL (≈ 14.1 µM) | 128 µg/mL (≈ 226 µM) | 128 µg/mL (≈ 226 µM) | 128 µg/mL (≈ 226 µM) | 32 µg/mL (≈ 56.4 µM) | 32 µg/mL (≈ 56.4 µM) | 128 µg/mL (≈ 226 µM) | 128 µg/mL (≈ 226 µM) | 128 µg/mL (≈ 226 µM) | 128 µg/mL (≈ 226 µM) | 128 µg/mL (≈ 226 µM) | 16 µg/mL (≈ 28.2 µM) | 16 µg/mL (≈ 28.2 µM) | MIC (Pseudomonas aeruginosa [21]): 32 µg/mL (≈ 56.4 µM); MIC (Pseudomonas aeruginosa [22]): 32 µg/mL (≈ 56.4 µM); MIC (Pseudomonas aeruginosa [23]): 32 µg/mL (≈ 56.4 µM); MIC (Pseudomonas aeruginosa [24]): 16 µg/mL (≈ 28.2 µM); MIC (Staphylococcus aureus [25]): < 0.008 µg/mL; MIC (Staphylococcus aureus [26]): 4 µg/mL (≈ 7.05 µM); MIC (Staphylococcus aureus [27]): 0.03 µg/mL (≈ 0.0529 µM); MIC (Staphylococcus aureus [28]): 0.015 µg/mL (≈ 0.0264 µM); MIC (Staphylococcus aureus [29]): 0.06 µg/mL (≈ 0.106 µM); MIC (Staphylococcus aureus [30]): 16 µg/mL (≈ 28.2 µM); MIC (Staphylococcus aureus [31]): 4 µg/mL (≈ 7.05 µM); MIC [32]: 16 µg/mL (≈ 28.2 µM); MIC [33]: 8 µg/mL (≈ 14.1 µM); MIC [34]: 8 µg/mL (≈ 14.1 µM); MIC [35]: 8 µg/mL (≈ 14.1 µM); MIC [36]: 8 µg/mL (≈ 14.1 µM); MIC (Streptococcus pneumoniae): 0.015 µg/mL (≈ 0.0264 µM); MIC (Enterococcus faecalis [37]): 32 µg/mL (≈ 56.4 µM)
CO/N=C1\CN(c2nc3c(cc2F)c(=O)c(C(=O)O)cn3[C@@H]2C[C@@H]2F)CC1(C)CN (some centres undefined) | 0.125 µg/mL (≈ 0.297 µM) | 2 µg/mL (≈ 4.75 µM) | 2 µg/mL (≈ 4.75 µM) | 4 µg/mL (≈ 9.49 µM) | 8 µg/mL (≈ 19 µM) | 0.372 µg/mL (≈ 0.883 µM) | 0.03 µg/mL (≈ 0.0712 µM) | 4 µg/mL (≈ 9.49 µM) | 64 µg/mL (≈ 152 µM) | 32 µg/mL (≈ 75.9 µM) | 32 µg/mL (≈ 75.9 µM) | 4 µg/mL (≈ 9.49 µM) | 4 µg/mL (≈ 9.49 µM) | 128 µg/mL (≈ 304 µM) | 128 µg/mL (≈ 304 µM) | > 128 µg/mL | 128 µg/mL (≈ 304 µM) | 64 µg/mL (≈ 152 µM) | 2 µg/mL (≈ 4.75 µM) | 4 µg/mL (≈ 9.49 µM) | MIC (Pseudomonas aeruginosa [21]): 8 µg/mL (≈ 19 µM); MIC (Pseudomonas aeruginosa [22]): 8 µg/mL (≈ 19 µM); MIC (Pseudomonas aeruginosa [23]): 8 µg/mL (≈ 19 µM); MIC (Pseudomonas aeruginosa [24]): 8 µg/mL (≈ 19 µM); MIC (Staphylococcus aureus [25]): < 0.008 µg/mL; MIC (Staphylococcus aureus [26]): 2 µg/mL (≈ 4.75 µM); MIC (Staphylococcus aureus [27]): 0.015 µg/mL (≈ 0.0356 µM); MIC (Staphylococcus aureus [28]): < 0.008 µg/mL; MIC (Staphylococcus aureus [29]): 0.015 µg/mL (≈ 0.0356 µM); MIC (Staphylococcus aureus [30]): 8 µg/mL (≈ 19 µM); MIC (Staphylococcus aureus [31]): 4 µg/mL (≈ 9.49 µM); MIC [32]: 16 µg/mL (≈ 38 µM); MIC [33]: 2 µg/mL (≈ 4.75 µM); MIC [34]: 8 µg/mL (≈ 19 µM); MIC [35]: 8 µg/mL (≈ 19 µM); MIC [36]: 8 µg/mL (≈ 19 µM); MIC (Streptococcus pneumoniae): 0.015 µg/mL (≈ 0.0356 µM); MIC (Enterococcus faecalis [37]): 32 µg/mL (≈ 75.9 µM)
CCO/N=C1\CN(c2nc3c(cc2F)c(=O)c(C(=O)O)cn3[C@@H]2C[C@@H]2F)CC1(C)N (some centres undefined) | 2 µg/mL (≈ 4.75 µM) | > 128 µg/mL | > 128 µg/mL | > 128 µg/mL | > 128 µg/mL | 0.42 µg/mL (≈ 0.997 µM) | 1 µg/mL (≈ 2.37 µM) | 32 µg/mL (≈ 75.9 µM) | > 128 µg/mL | > 128 µg/mL | > 128 µg/mL | 32 µg/mL (≈ 75.9 µM) | 32 µg/mL (≈ 75.9 µM) | 128 µg/mL (≈ 304 µM) | 128 µg/mL (≈ 304 µM) | > 128 µg/mL | 128 µg/mL (≈ 304 µM) | > 128 µg/mL | 16 µg/mL (≈ 38 µM) | 16 µg/mL (≈ 38 µM) | MIC (Pseudomonas aeruginosa [21]): 32 µg/mL (≈ 75.9 µM); MIC (Pseudomonas aeruginosa [22]): 32 µg/mL (≈ 75.9 µM); MIC (Pseudomonas aeruginosa [23]): 32 µg/mL (≈ 75.9 µM); MIC (Pseudomonas aeruginosa [24]): 64 µg/mL (≈ 152 µM); MIC (Staphylococcus aureus [25]): 0.25 µg/mL (≈ 0.593 µM); MIC (Staphylococcus aureus [26]): 64 µg/mL (≈ 152 µM); MIC (Staphylococcus aureus [27]): 0.25 µg/mL (≈ 0.593 µM); MIC (Staphylococcus aureus [28]): 0.5 µg/mL (≈ 1.19 µM); MIC (Staphylococcus aureus [29]): 1 µg/mL (≈ 2.37 µM); MIC (Staphylococcus aureus [30]): 64 µg/mL (≈ 152 µM); MIC (Staphylococcus aureus [31]): 128 µg/mL (≈ 304 µM); MIC [32]: > 128 µg/mL; MIC [33]: 64 µg/mL (≈ 152 µM); MIC [34]: 32 µg/mL (≈ 75.9 µM); MIC [35]: 32 µg/mL (≈ 75.9 µM); MIC [36]: 128 µg/mL (≈ 304 µM); MIC (Streptococcus pneumoniae): 0.25 µg/mL (≈ 0.593 µM); MIC (Enterococcus faecalis [37]): 128 µg/mL (≈ 304 µM)
